Source: PubChem (Broad Institute)
PGC1a acetyl inh = modulators of PGC1a acetylation. 350,000 compounds, 0.17% hits. inhibition, % at 15.6 µM. U2OS PGC1a acetylation, AlphaScreen anti-acetyl-lysine; with virally co-expressed GCN5 acetyltransferase;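 active = every replicate shows inhibition of at least 40%; inconclusive = mean inhibition at least 40% but some replicate below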;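 also: 0% = neutral control wells and 100% = positive control wells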
EWS-Fli block = blocks EWS/Fli oncoprotein-driven transcription; 350,000 compounds, 0.67% hits; inhibition, % at 12.6 µM; A673 NR0B1-luciferase reporter, viability-normalised;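 active = mean inhibition of at least 50% after viability correction, with every replicate also passing that limit; inconclusive = mean reaches 50% but only one of two replicates passes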;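 also: firefly luciferase signal divided by Alamar Blue viability fluorescence both relative to DMSO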
Env fusion inh = blocks HIV Env-driven cell-cell fusion; HeLa-JRFL Env/CEM21 cell fusion, luciferase; 360,000 compounds, 1.1% hits; AID 651610; inhibition, % at 12.3 µM;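 active = mean replicate inhibition score of at least 50 and every replicate individually at or above 50; inconclusive = only one of the two criteria met; inactive = mean below 50 and not all replicates reaching 50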;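 also: 0% = plate neutral controls and 100% = maraviroc near 300 nM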
FN deposit inh = fibronectin deposition inhibition; AH1F fibroblasts, Alexa488-fibronectin deposition fluorescence, overnight; inhibition, % at 12.6 µM; 350,000 compounds, 0.086% hits; AID 743247;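 active = mean inhibition across replicates of 30% or more, regardless of how many single replicates reach that level; inconclusive = mean under 30% yet at least half of replicates reach 30%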;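 also: positive control wells lacked labelled fibronectin entirely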
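Material: AH1F fibroblast monolayer depositing Alexa488-labelled fibronectin into matrix | Input: 10000 AH1F cells/well | Medium: DMEM plus 2% serum, read in PBS | Reagent: Alexa488-fibronectin, 24 nM final in well | Compound dosing: One dose per compound, pinned | Schedule: 1 h adhesion, overnight exposure | Measured by: Fluorescence at 485 nm excitation, 525 nm emission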
FGF22 binding = FGF22 (human) thermal shift binding; Q9HCT0; recombinant FGF22 thermal shift, SYPRO orange fluorescence; percent of sucrose octasulfate shift, DMSO zero; activity (Tm shift, normalised), % at 9.99 µM; 340,000 compounds, 1.5% hits; AID 651658;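 active = mean Tm shift, scaled 0 neutral to 100 positive control, at about 1.3% or above, every replicate too, limit read from the data; inconclusive = no clear call, values can overlap the other calls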
Target sequence (Q9HCT0 whole entry, looked up): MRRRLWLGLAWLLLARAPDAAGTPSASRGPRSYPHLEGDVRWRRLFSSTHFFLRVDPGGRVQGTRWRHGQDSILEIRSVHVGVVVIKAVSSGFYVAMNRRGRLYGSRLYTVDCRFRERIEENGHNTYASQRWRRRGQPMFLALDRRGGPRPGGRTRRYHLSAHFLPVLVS
PAX8 reporter = lowers PAX8-driven luciferase in RMG-I cells. RMG-I TPO-luciferase reporter, SteadyGlo, 24 h. inhibition, % at 12.6 µM. 360,000 compounds, 1.2% hits;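 active = mean replicate inhibition at least 60% with every replicate also reaching 60%; inconclusive = only one of the two criteria is met; inactive = mean below 60% and not all replicates reaching 60%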;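 also: luciferase light reporting Pax8 driven TPO promoter activity; plate controls were median of neutral control wells for no effect and mitoxantrone controls for full effect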
Active calls of the source: *; ? = inconclusive; . = no result given; [ ] = another dose, or the depositor's remark. This is a sample that favours compounds with a hit; in the whole collection about 3.1% have one here.

SMILES	PGC1a acetyl inh	EWS-Fli block	Env fusion inh	FN deposit inh	FGF22 binding	PAX8 reporter
C[C@H]1CN([C@@H](C)CO)S(=O)(=O)c2ccc(C#Cc3ccc(F)cc3)cc2O[C@@H]1CN(C)C(=O)CN(C)C	-33	67*	9[16.7 µM]	0	-1	.
C[C@@H]1CN([C@@H](C)CO)C(=O)c2cc(NS(=O)(=O)c3ccc(Cl)cc3)ccc2O[C@@H]1CN(C)Cc1ccc(Oc2ccccc2)cc1	-2	20	.	.	-1	.
COc1cccc(S(=O)(=O)Nc2ccc3c(c2)[C@H]2C[C@H](CC(=O)O)O[C@@H](CO)[C@H]2O3)c1	1	2	1[16.7 µM]	0	0	4
O=C(CCc1nnc(C2(c3ccc(Cl)cc3)CCC2)o1)NC1CC1	9	5	-47	1	44*	-2
C[C@@H]1CCCCO[C@H](CN(C)C(=O)Cc2ccccc2)[C@@H](C)CN([C@@H](C)CO)C(=O)c2cc(NS(=O)(=O)c3ccc(Cl)cc3)ccc2O1	8	2	10[16.7 µM]	-8	0	79*
CCN(CC)CCC(=O)N1C/C(=C/c2ccccc2)C(=O)/C(=C\c2ccccc2)C1	.	82*	.	21	0	-13
CN(C(=O)CSc1nc2ccccc2s1)c1c(N)n(Cc2ccccc2)c(=O)[nH]c1=O	-21	7	-16	-10	43*	26
COc1ccc2nc(C)cc(SCC(=O)NNC(=O)COc3ccc(C)cc3)c2c1	-8	.	-41	-6	.	0
CCNC(=O)NC(=O)CSc1ccc2ccccc2c1	0	12	-7	.	43*	-1
CCNC(=O)[C@H]1[C@H](CO)[C@H]2Cn3c(ccc(-c4ccccc4)c3=O)[C@H]2N1CC1CC1	.	-4	.	.	0	6
COc1ccc(-c2ccc3c(c2)O[C@@H](CN(C)C(C)=O)[C@@H](C)CN([C@H](C)CO)S3(=O)=O)cc1	10	1	7[16.7 µM]	1	0	.
Cc1ccc(S(=O)(=O)N[C@H]2CC[C@H](CCNC(=O)C3CCOCC3)O[C@@H]2CO)cc1	0	0	-3[16.7 µM]	-1	1	-5
CC(C)(C)N(Cc1ccccc1)C(=O)COC(=O)C1CCN(c2ccc(C(F)(F)F)cn2)CC1	18	3	.	-6	0	7
C[C@@H]1CN([C@H](C)CO)C(=O)c2c(c3ccccc3n2C)-c2ccccc2CO[C@H]1CN(C)Cc1cccc(C(F)(F)F)c1	-26	21	.	12	-1	3
O=C(Nc1ccc2c(c1)OCO2)N[C@H]1C=C[C@@H](CC(=O)N2CCN(c3ccccc3)CC2)O[C@@H]1CO	-6	-6	16[16.7 µM]	-9	0	0
C[C@H]1CN([C@@H](C)CO)C(=O)c2cc(NS(=O)(=O)c3ccccc3)ccc2O[C@@H]1CN(C)Cc1ccc(Oc2ccccc2)cc1	-1	-16	27[16.7 µM]	.	0	92*
COc1ccc(/C=C(\C#N)c2nc3ccccc3[nH]2)cc1O	.	-120	-93	8	0	-90
O=C(Nc1ccccc1)N1CCCCN2[C@H](CO)[C@H](c3ccc(-c4ccccc4F)cc3)[C@@H]2C1	5	4	.	.	-1	-19
CCOC(=O)CNC(=O)N1CCCC(C(=O)c2ccc3c(c2)OCO3)C1 (stereo unspecified)	.	-1	-1	2	43*	3
CCc1nc2c(nnn2Cc2ccc(F)cc2)c(=O)[nH]1	6	.	.	.	.	.
CCCNC(=O)COc1nc2ccccc2nc1N1CCOCC1	3	13	.	2	0	103*
CO[C@@H]1CN(C)C(=O)c2ccc(NC(=O)C3CCC3)cc2OC[C@H](C)N(CC2CCCCC2)C[C@H]1C	19	5	-4[16.7 µM]	-8	0	34
Cc1ccc(-n2nc3c(N4CCC(C(=O)NCCc5cccs5)CC4)nnc(C)c3c2C)cc1	.	.	12	14	0	71*
NC(=O)c1cccc(-c2noc(-c3ccccc3F)n2)c1	14	87*	-203	-8	0	-1
COc1ccc(CNC(=O)C/C(C)=N/NC(=O)COc2ccc(C)cc2Br)cc1	.	6	-64	-2	43*	-18
CS(=O)(=O)Nc1ccc2c(c1)[C@H]1C[C@H](CC(=O)NC3CCCCC3)O[C@@H](CO)[C@H]1O2	3	-1	-4[16.7 µM]	0	0	0
CN1C(=O)c2cc(NC(=O)c3cccc(F)c3)ccc2OC[C@H]2O[C@H](CC(=O)O)CC[C@H]21	5	-7	22[16.7 µM]	1	0	29
